# S1P3 antag = antagonists of human S1P3 receptor; Q99500; inhibition, % at 4.98 µM; actives 0.27% (n = 170,000); CHO S1P3 NFAT-BLA reporter, FRET fluorescence, antagonist mode;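 active = inhibition above the plate cutoff, the mean inhibition of test wells on that plate plus 3 SD, cut at about 28% in these data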;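 note: cells challenged with S1P at its EC80 of 0.8 µM; blue over green emission ratio from cleaved BLA substrate after 4 h stimulation; 0% = S1P-stimulated wells and 100% = unstimulated DMSO-only wells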
# MDM2 E3 inh = inhibitors of human Mdm2 E3 ubiquitin ligase; Q00987; cell-based MDM2 ubiquitination luciferase reporter, 2 h; 0 = plate control, 100 = twice control, blank-subtracted; signal enhancement, % at 5 µM; actives 0.11% (n = 210,000); AID 1230;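 active = signal enhancement of 30% or more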;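 note: luminescence tracks abundance of the self-degrading MDM2-luciferase fusion protein; higher signal means inhibition of MDM2 E3 ligase activity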
# Target sequence (Q00987 whole entry, looked up, the tested form may be a part): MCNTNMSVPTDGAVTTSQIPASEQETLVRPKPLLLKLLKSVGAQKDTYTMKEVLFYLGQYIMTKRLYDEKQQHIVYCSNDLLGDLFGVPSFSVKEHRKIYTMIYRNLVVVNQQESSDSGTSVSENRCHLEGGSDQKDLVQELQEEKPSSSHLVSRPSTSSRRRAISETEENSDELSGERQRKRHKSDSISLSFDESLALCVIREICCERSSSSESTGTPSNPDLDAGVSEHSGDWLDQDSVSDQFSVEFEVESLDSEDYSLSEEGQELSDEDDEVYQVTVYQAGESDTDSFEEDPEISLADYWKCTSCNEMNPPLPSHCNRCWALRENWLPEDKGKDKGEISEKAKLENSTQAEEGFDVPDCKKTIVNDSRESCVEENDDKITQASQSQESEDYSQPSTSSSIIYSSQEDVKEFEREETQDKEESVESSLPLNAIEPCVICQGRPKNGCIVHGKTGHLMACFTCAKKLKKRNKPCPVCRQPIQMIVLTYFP
#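 Assay system: stable mammalian line carrying autodegrading MDM2–luciferase fusion reporter; Input: 2000 cells in each well; Compound dosing: single-point 5 µM; Schedule: 2 h compound exposure at 37 °C; Signal: SteadyLite luciferase luminescence after 15 min room-temperature reagent incubation; Evaluation: % luminescence enhancement versus blank-corrected plate control mean; Benchmarks: plate controls and plate blanks.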
# S1P4 agonist = agonists of human S1P4 receptor. activation, % at 4.98 µM. actives 0.35% (n = 220,000). AID 1509. O95977. S1P4-expressing cell line, agonist reporter assay; in the data active = activation above about 11%;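 note: 0% = DMSO vehicle and 100% = reference agonist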
# Lmaj promast = Leishmania major promastigote growth inhibition; AID 1063; actives 9% (n = 200,000); inhibition, % at 10 µM; Leishmania major promastigotes, resazurin fluorescence viability; in the data active = inhibition above about 50%;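 note: promastigotes grown with compound for 44 hours at 28 °C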
# S1P4 antag = blocks the human S1P4 receptor; actives 0.26% (n = 220,000); S1P4-expressing cells, antagonist mode, reporter read-out; inhibition, % at 4.98 µM; in the data active = inhibition above about 29%;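 note: 0% = wells stimulated with agonist and 100% = vehicle wells without agonist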
# * hit, by the source's call; · = no result shown. Shown is part of a subset that was picked to be rich in hits.
SMILES,S1P3 antag,MDM2 E3 inh,S1P4 agonist,Lmaj promast,S1P4 antag
COC(=O)Cc1ccc(NC(=S)NNC(=O)C2CC2)cc1,0,-9,0,·,-5
CC(C)c1nnc(NC(=O)c2cccc(NC(=O)C(F)(F)F)c2)s1,-14,-26,2,-6,-12
CCCCC#Cc1cncc(C(=O)N/N=C/c2cccc(OC)c2)c1,1,-17,1,·,-2
Cc1cc(C)c(OCCCCCNCCO)c(C)c1,·,-5,-2,90*,-5
COc1ccc(N2C(=O)c3ccccc3NC2c2cccnc2)cc1 (stereo unspecified),9,-7,3,59*,4
CCOc1ccccc1NC(=O)CSc1nnc(-c2ccccc2Cl)n1Cc1ccco1,14,-6,1,51*,-18
COc1cccc(-c2nn(C)c3sc(C(=O)NCc4ccco4)cc23)c1,41,19,1,-1,-12
O=C(O)CCSc1nnc(SCC(=O)NCC(F)(F)F)s1,-15,-6,-1,63*,-20
COc1ccc(C(C(=O)NC2CCCC2)N(C(=O)c2ccoc2C)c2ccc(C)c(C)c2)cc1 (stereo unspecified),1,-4,0,75*,3
COc1ccc2c(c1)-c1c(ssc1=S)C(C)(C)N2S(=O)(=O)c1ccc(C)cc1,6,-22,0,92*,-7
NC(=S)N/N=C1\CCOc2ccc(F)cc21,-6,-3,-1,·,14
C#CCOCCOCCOCCNc1nc(N2CCN(C(=O)[C@H](CCCCN)n3cc(C(N)COC(=O)C(F)(F)F)nn3)CC2)nc(N2CCN(C(=O)[C@H](CCCCN)n3cc(C(N)CC(C)C)nn3)CC2)n1 (stereo partly specified),·,10,·,·,·
CCc1ccc2c(c1)C(=O)c1ccccc1C2=O,-6,-21,1,-1,-11
Cc1ccc(OCCNC(=O)Cc2ccc(F)cc2)cc1,7,·,-1,0,-21
CCOC(=O)c1ccc(NC(=O)COc2ccc(CNCCO)cc2OCC)cc1,-7,-4,0,32,-7
Cc1cc(NC(=S)N(CCN2CCCCC2)Cc2ccco2)ccc1Cl,10,7,2,33,-12
CCOc1ccc(C(O)C(CN2CCOCC2)c2ccccc2)cc1 (stereo unspecified),·,9,1,84*,-8
CCC(Oc1ccccc1)C(=O)Nc1nc2ccccc2[nH]1 (stereo unspecified),21,-10,0,100*,-12
Cc1nc2ccccc2n1/N=C/c1ccc([N+](=O)[O-])o1,·,·,0,101*,-8
Cc1cc(C)n(-c2nncn2NC(=O)c2ccc(Cl)cc2O)n1,14,1,0,-2,-14
O=C(c1ccc(S(=O)(=O)N2CCCCC2)cc1)N1CCN(CCN2C(=O)c3cccc4cccc(c34)C2=O)CC1,0,-14,1,13,-14
CC(CN1CCOCC1)OC(=O)C(C)(c1ccccc1)c1ccccc1 (stereo unspecified),·,-3,1,55*,3
CC(C)(C)C(=O)N1N=C(c2ccc(NS(C)(=O)=O)cc2)CC1c1cccs1 (stereo unspecified),-13,-9,0,25,-7
Cc1[nH]c2c(C)cccc2c1CCNC(=O)c1ccc2c(c1[N+](=O)[O-])C(=O)c1ccccc1C2=O,·,8,-1,100*,-7
COc1cc([N+](=O)[O-])ccc1NC(=O)C[n+]1cccc(C(C)=O)c1,-15,-7,1,-9,-6
SMILES,S1P3 antag,MDM2 E3 inh,S1P4 agonist,Lmaj promast,S1P4 antag
OCCCCNCc1ccc(OCc2ccccc2Cl)cc1,·,-5,-3,97*,17
COc1ccc(C2CC(c3ccccc3OC(C)=O)=NN2C(=O)/C=C/c2ccccc2)cc1 (stereo unspecified),-2,2,0,97*,-21
COc1cccc(CN2CCN(Cc3ccc(OC)c(OC)c3)CC2CCO)c1 (stereo unspecified),0,-11,0,1,-18
COc1cc(/C=C/C(=O)c2ccc(F)cc2)cc(OC)c1OC,-13,-11,-1,100*,16
O=S(=O)(NC1CCCC1)c1ccc(S(=O)(=O)N2CCCN(Cc3ccccc3)C2)cc1,-27,-6,-2,84*,-30
FC(F)(F)c1cccc(N2CCN(CC3CC=CCC3)CC2)c1 (stereo unspecified),·,-9,0,93*,-4
Cc1ccccc1OCC(=O)N/N=C/c1cccc(Oc2ccc([N+](=O)[O-])cc2[N+](=O)[O-])c1,-12,-7,1,74*,-18
CCN(CC)c1ccc(NC(=O)c2cnccn2)cc1S(=O)(=O)Nc1ccc(OC)cc1,-9,-12,3,64*,-10
COc1ccc2cc(-c3cc(C(=O)OCC(=O)NC4CCS(=O)(=O)C4)c4ccccc4n3)ccc2c1 (stereo unspecified),5,-32,-1,60*,2
Cc1c(NC(=O)c2cc3nc(-c4ccc(Cl)cc4)cc(C(F)(F)F)n3n2)c(=O)n(-c2ccccc2)n1C,·,-1,0,-8,-12
Cn1c(N)c(C(=O)Nc2ccc(-c3ccccc3)cc2)sc1=S,-16,-5,1,·,3
CCN(C(=O)CSc1nnnn1-c1ccccc1)C1CCS(=O)(=O)C1 (stereo unspecified),-1,-15,3,-6,-29
COc1ccc(Cl)cc1N(CC(=O)Nc1ccccc1C(=O)NCc1ccco1)S(C)(=O)=O,3,-7,1,83*,-6
CC(C)CCCC(C)NS(=O)(=O)Cc1ccccc1 (stereo unspecified),·,-39,0,15,-1
CCS(=O)(=O)Nc1ccc(C2=NN(S(C)(=O)=O)C(c3cccs3)C2)cc1 (stereo unspecified),-8,-8,-2,-6,14
CC(=O)N(C(C)=O)S(=O)(=O)c1ccc(N=NN2CCCCC2)cc1,-4,-5,0,9,-20
Cn1nnc(C(O)CNCc2cccs2)n1 (stereo unspecified),-4,-16,-4,-3,15
Cc1ccc(S(=O)(=O)CCC(=O)NCc2ccco2)cc1,·,-7,0,-4,-17
CCN(Cc1ccccc1)S(=O)(=O)c1ccc(C(=O)Nc2nnc(-c3ccccc3OC)o2)cc1,5,-1,1,99*,18
COc1cccc2c1OCC(CN1CCN(CCC(C)C)C(CCO)C1)=C2 (stereo unspecified),-22,-9,3,70*,-9
Cc1ccc(S(=O)(=O)N2c3ccccc3-c3c(ssc3=S)C2(C)C)cc1,-3,5,-1,99*,4
Cc1ccc(NC(=O)C2CC(=O)N/C(=N/NC(=O)c3ccc(C)cc3)S2)cc1 (stereo unspecified),5,-16,0,-9,2
COc1ccc(OC)c(N2Cc3cc(C)c(C)cc3C2)c1,-5,-3,-1,86*,1
CSC1=C(C#N)C(=O)NC(c2ccc(Cl)cc2)S1 (stereo unspecified),3,-3,1,·,-23
O=C(c1ccco1)N1CCN(c2ncnc3scc(-c4ccc(F)cc4)c23)CC1,·,·,-1,78*,-4
SMILES,S1P3 antag,MDM2 E3 inh,S1P4 agonist,Lmaj promast,S1P4 antag
CN(C[C@@H](Cc1cccc2ccccc12)N(C[C@H](Cc1ccccc1)N(CCc1ccccc1)N=O)N=O)N=O,6,·,0,28,-2
CC(C)n1c(Nn2cnnc2)nc2ccccc21,4,-13,2,-1,17
CCOCCCNC(=O)/C(C#N)=C/c1ccc(Cl)c([N+](=O)[O-])c1,-4,-9,-1,100*,-7
CCN1CCCC(OC(=O)c2cc(-c3ccc(C)cc3)nc3ccccc23)C1 (stereo unspecified),13,-10,0,84*,-8
CCN(CC)CCCNC(=S)Nc1ccc(Br)cc1,9,-7,-1,83*,-6
CCOC(=O)C1=NOC2C3CC(C12)C1C(=O)N(CCc2ccc(OC)c(OC)c2)C(=O)C31 (stereo unspecified),-2,·,-1,·,-16
O=c1cc(CN2CCN(C/C=C/c3ccccc3)CC2)c2cc(O)ccc2o1,-10,-10,-2,51*,-17

# Screening results from PubChem.
